ChEMBL document CHEMBL1156686, “Xanthine oxidase-activated prodrugs of thymidine phosphorylase inhibitors” (Eur J Med Chem, 2008)
Each block holds one compound with its values, some of them ahead of it. Active and inactive are the calls of the source. No cut-off for these calls is given here.

Legend:
[1] = target: Thymidine phosphorylase (Escherichia coli K-12) (UniProt P07650); assay: Inhibition of Escherichia coli thymidine phosphorylase at 106.3 to 212.6 uM
In short: (§1)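 Recombinant E. coli TP (0.00883 U per 0.2 ml) added to start a continuous spectrophotometric assay. Mix: 0.13 mM 5-nitro-2'-deoxyuridine substrate in 0.1 M potassium phosphate, pH 7.4, 25 °C, read at 355 nm in a microplate. Initial velocity compared with the mean of at least two no-inhibitor controls. Where derived, IC50 used at least five concentrations spanning the value.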

[2] = target: Thymidine phosphorylase (Escherichia coli K-12) (UniProt P07650); assay: Inhibition of Escherichia coli thymidine phosphorylase at 68.4 to 136.9 uM; in short: as §1
[3] = target: Thymidine phosphorylase (Escherichia coli K-12) (UniProt P07650); assay: Inhibition of Escherichia coli thymidine phosphorylase at 163 uM; in short: as §1
[4] = target: Thymidine phosphorylase (Escherichia coli K-12) (UniProt P07650); assay: Inhibition of Escherichia coli thymidine phosphorylase at 66 uM; in short: as §1
[5] = target: Thymidine phosphorylase (Escherichia coli K-12) (UniProt P07650); assay: Inhibition of Escherichia coli thymidine phosphorylase at 45 uM; in short: as §1
[6] = target: Thymidine phosphorylase (Escherichia coli K-12) (UniProt P07650); assay: Inhibition of Escherichia coli thymidine phosphorylase at 47.2 uM
In short: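 Recombinant E. coli TP; continuous spectrophotometric assay at 355 nm, 25 °C, 0.2 ml. Contains 0.13 mM 5-nitro-2'-deoxyuridine substrate in 0.1 M potassium phosphate pH 7.4. Reaction started with TP (0.00883 U/0.2 ml). Inhibitor added from stock. Initial velocity compared with the mean of at least two no-inhibitor controls.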

[7] = target: T1, Thymidine phosphorylase (Homo sapiens) (UniProt P19971); assay: Inhibition of human recombinant thymidine phosphorylase at 62.3 uM
T1 sequence (whole entry): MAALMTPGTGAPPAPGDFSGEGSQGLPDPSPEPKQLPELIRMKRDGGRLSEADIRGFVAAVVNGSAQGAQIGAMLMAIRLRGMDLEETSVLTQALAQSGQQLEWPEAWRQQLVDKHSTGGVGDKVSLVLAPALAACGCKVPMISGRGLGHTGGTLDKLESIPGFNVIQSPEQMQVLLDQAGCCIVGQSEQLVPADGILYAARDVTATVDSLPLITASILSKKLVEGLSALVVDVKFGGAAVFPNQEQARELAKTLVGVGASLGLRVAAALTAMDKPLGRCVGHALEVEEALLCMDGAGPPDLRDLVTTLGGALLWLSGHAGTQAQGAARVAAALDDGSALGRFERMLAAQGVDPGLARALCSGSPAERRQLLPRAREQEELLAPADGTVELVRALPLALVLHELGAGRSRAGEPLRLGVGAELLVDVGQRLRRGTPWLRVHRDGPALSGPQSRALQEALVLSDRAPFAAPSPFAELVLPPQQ
In short: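 Recombinant human TP expressed in V79 Chinese hamster cells; continuous spectrophotometric assay at 355 nm, 25 °C. Uses 0.33 mM 5-nitro-2'-deoxyuridine substrate in 0.1 M potassium phosphate pH 7.4. Reaction started by adding enzyme. Inhibition taken from initial velocity relative to the mean of at least two no-inhibitor controls.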

[8] = target: Thymidine phosphorylase (Escherichia coli K-12) (UniProt P07650); assay: Inhibition of Escherichia coli thymidine phosphorylase at 74 to 148 uM; in short: as §1
[9] = target: Thymidine phosphorylase (Escherichia coli K-12) (UniProt P07650); assay: Inhibition of Escherichia coli thymidine phosphorylase at 158 uM; in short: as §1
[10] = target: Thymidine phosphorylase (Escherichia coli K-12) (UniProt P07650); assay: Inhibition of Escherichia coli thymidine phosphorylase at 103.6 to 207.2 uM; in short: as §1
[11] = target: Thymidine phosphorylase (Escherichia coli K-12) (UniProt P07650); assay: Inhibition of Escherichia coli thymidine phosphorylase at 73.7 to 147.7 uM; in short: as §1

Chain of Thymidine phosphorylase (Escherichia coli K-12) (P07650 whole entry, looked up): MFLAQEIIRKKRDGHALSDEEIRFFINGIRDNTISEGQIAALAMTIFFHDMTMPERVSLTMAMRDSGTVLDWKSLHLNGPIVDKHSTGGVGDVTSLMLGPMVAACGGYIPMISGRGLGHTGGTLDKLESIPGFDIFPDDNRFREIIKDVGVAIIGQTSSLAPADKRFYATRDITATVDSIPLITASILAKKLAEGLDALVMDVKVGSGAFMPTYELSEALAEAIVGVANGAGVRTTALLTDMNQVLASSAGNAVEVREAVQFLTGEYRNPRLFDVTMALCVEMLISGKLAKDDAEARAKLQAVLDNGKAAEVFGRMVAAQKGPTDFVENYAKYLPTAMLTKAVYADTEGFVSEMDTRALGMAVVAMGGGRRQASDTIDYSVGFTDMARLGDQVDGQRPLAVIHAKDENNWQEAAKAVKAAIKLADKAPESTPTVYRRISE

SMILES: O=c1[nH]c(=S)[nH]c2[nH]ccc12
Activity [5]: inactive

SMILES: N=C1CCCN1Cc1nc[nH]c(=O)c1Cl
Activity [6]: inactive
Activity [7]: inactive

SMILES: O=c1[nH]c(=O)c2nc[nH]c2[nH]1
Activity [9]: inactive

SMILES: Nc1nc[nH]c(=O)c1Br
Activity [11]: inactive

Now from value to compound:

Activity [1]: inactive
SMILES: Nc1ncncc1Br

Activity [2]: inactive
SMILES: Nc1[nH]c(=O)ncc1Br

Activity [3]: inactive
SMILES: O=c1nccc2[nH]ccn12

Activity [4]: inactive
SMILES: Cc1nc[nH]c(=O)c1Cl

Activity [8]: inactive
SMILES: O=c1ncc2cc[nH]c2[nH]1

Activity [10]: inactive
SMILES: O=c1[nH]cnc2[nH]ccc12
